# PubChem BioAssay AID624176 (Southern Research Specialized Biocontainment Screening …, 2012)
# pIC50: −log10 of the molar value. Calls of active or inactive are those of the source.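 The calls were made as follows: active = inhibition of 30% or more at any tested concentration; inactive = the rest.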
# Target: Aminopeptidase N (Plasmodium falciparum (isolate 3D7)) (UniProt O96935)
# Test: inhibition of P. falciparum M1 aminopeptidase – biochemical, QFRET fluorogenic substrate, set 3, counter-screen for PfM18AAP inhibitor project, dose response (AID 624176)
# Details: recombinant PfM1AAP, H-Leu-NHMec fluorogenic cleavage
# Method in brief: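 Test system: purified recombinant Plasmodium falciparum M1 alanyl aminopeptidase (PfM1AAP); quantity: PfM1AAP at 5 µg/mL final; signal: fluorescence of released NHMec, excitation 370 nm, emission 460 nm; measure: IC50 from constrained four-parameter fit; doses: 10-point twofold series from 100 µM; timing: reaction 90 min, room temperature; also added: H-Leu-NHMec substrate, 0.1 mM; replication: triplicate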
# Sequence of Aminopeptidase N (Plasmodium falciparum (isolate 3D7)) (O96935 whole entry, looked up): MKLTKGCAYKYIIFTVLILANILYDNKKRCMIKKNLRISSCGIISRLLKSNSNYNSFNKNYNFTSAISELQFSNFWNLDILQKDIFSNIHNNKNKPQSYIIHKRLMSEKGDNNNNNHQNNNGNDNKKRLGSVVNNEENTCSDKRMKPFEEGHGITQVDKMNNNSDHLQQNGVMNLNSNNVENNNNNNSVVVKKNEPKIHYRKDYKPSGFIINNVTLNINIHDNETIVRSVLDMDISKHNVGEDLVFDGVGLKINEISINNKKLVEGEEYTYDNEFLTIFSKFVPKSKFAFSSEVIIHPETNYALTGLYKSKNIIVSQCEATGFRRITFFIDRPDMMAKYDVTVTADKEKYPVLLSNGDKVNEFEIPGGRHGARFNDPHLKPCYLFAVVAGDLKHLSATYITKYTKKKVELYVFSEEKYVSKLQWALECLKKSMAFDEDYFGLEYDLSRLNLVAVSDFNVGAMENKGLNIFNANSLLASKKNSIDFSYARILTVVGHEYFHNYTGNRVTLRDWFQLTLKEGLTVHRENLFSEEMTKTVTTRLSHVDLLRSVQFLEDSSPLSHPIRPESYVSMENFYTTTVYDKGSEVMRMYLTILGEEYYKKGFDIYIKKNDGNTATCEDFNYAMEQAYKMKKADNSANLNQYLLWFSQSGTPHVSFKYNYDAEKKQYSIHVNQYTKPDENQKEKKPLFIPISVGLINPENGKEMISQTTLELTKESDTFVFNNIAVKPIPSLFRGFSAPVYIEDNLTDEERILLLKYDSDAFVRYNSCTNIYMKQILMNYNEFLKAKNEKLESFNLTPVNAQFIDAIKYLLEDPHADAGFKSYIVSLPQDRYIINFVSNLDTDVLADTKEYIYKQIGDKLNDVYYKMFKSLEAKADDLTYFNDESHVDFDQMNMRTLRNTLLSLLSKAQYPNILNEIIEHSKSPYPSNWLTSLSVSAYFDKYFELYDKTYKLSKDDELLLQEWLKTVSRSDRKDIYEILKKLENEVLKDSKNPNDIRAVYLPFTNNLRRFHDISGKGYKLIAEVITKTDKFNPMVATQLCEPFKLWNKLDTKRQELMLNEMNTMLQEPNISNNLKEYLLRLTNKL
row,pIC50,SMILES
1,3.98,Cc1cccc2c(NCCc3ccc(O)c(O)c3)ccnc12
2,4.21,CN(CCc1ccc(O)c(O)c1)c1ncnc2ccccc12
3,4.25,Oc1cccc(CCNc2ccnc3ccccc23)c1O
4,4.13,Oc1ccc(CCNc2ccnc3cc(Cl)ccc23)cc1O
5,4.00,CCN(CCc1ccc(O)c(O)c1)c1c2ccccc2nc2ccccc12
6,4.33,Oc1ccc(C2CCN(c3ccnc4ccccc34)C2)cc1O (stereo not given)
7,4.13,Oc1ccc(C2CCN(c3ccnc4ccccc34)CC2)cc1O
8,4.12,CN(CCc1ccc(O)c(O)c1)c1ccnc2cc(Cl)ccc12
9,4.08,CN(CCc1ccc(O)c(O)c1)c1ccnc2c(F)cccc12
10,4.00,Cc1cc(N(C)CCc2ccc(O)c(O)c2)c2ccccc2n1

# Same assay, conditions: recombinant PfM1AAP, H-Leu-NHMec fluorogenic cleavage; at 100 µM (top of the series)
row,inhibition,SMILES
1,inactive,COc1ccc(C2CCN(c3ccnc4ccccc34)CC2)cc1OC
2,inactive,COc1ccc(CCNc2cc(C)nc3ccccc23)cc1OC
3,inactive,Nc1c2ccccc2nc2ccccc12
4,inactive,CCN(CCc1ccc(OC)c(OC)c1)c1c2ccccc2nc2ccccc12
5,inactive,COc1cc(Br)c(CCNc2c3c(nc4ccccc24)CCCC3)cc1OC
6,inactive,COc1ccc(CCCN(C)c2c3ccccc3nc3ccccc23)cc1OC
7,inactive,COc1ccc(CCNc2ccnc3c(F)cccc23)cc1OC
8,inactive,COc1ccc(CCNc2ccnc3c(C)cccc23)cc1OC
9,inactive,COc1ccc(CCN(C)c2ncnc3ccccc23)cc1OC
10,inactive,COc1ccc(CCNc2ncnc3ccccc23)cc1OC
11,inactive,CCOc1ccc2nccc(NCCc3ccc(OC)c(OC)c3)c2c1
12,inactive,COc1ccc(CCN(C)c2ccnc3c(F)cccc23)cc1OC
13,inactive,COc1ccc(CCNC(=O)c2cc(C)ccc2N)cc1OC
14,inactive,COc1cc(Br)c(CCNc2ccnc3ccccc23)cc1OC
15,inactive,COc1ccc(C2CCN(c3ccnc4ccccc34)C2)cc1OC (stereo not given)
16,inactive,CCOc1ccc2nccc(N(C)CCc3ccc(OC)c(OC)c3)c2c1
17,inactive,COc1ccc(CCN(C)c2cc(C)nc3ccccc23)cc1OC
18,inactive,COc1ccc(CCCNc2c3c(nc4ccccc24)CCCC3)cc1OC
19,inactive,COc1cc(Br)c(CCNc2c3ccccc3nc3ccccc23)cc1OC
20,inactive,COc1ccc(CCNc2ccnc3cc(Cl)ccc23)cc1OC
21,inactive,COc1ccc(CCN(C)c2ccnc3c(C)cccc23)cc1OC
22,inactive,COc1ccc(CCN(C)c2ccnc3cc(Cl)ccc23)cc1OC
23,inactive,COc1ccc(CCN(C)c2c3ccccc3nc3ccccc23)cc1OC
24,inactive,COc1ccc(CCNc2c3c(nc4ccc(C)cc24)CCCC3)cc1OC
25,inactive,Clc1c2c(nc3ccccc13)CCCC2
